Legend:
[1] = biological target: Serine/threonine-protein kinase Nek2 (Homo sapiens) (UniProt P51955); test: Inhibition of NEK2 at 10 uM
[2] = biological target: Casein kinase I isoform gamma-1 (Homo sapiens) (UniProt Q9HCP0); test: Inhibition of CSNK1G1 at 10 uM
[3] = biological target: G protein-coupled receptor kinase 5 (Homo sapiens) (UniProt P34947); test: Inhibition of GRK5 at 10 uM
[4] = biological target: Mast/stem cell growth factor receptor Kit (Homo sapiens) (UniProt P10721); test: Inhibition of KIT at 10 uM
[5] = biological target: Interleukin-1 receptor-associated kinase 1 (Homo sapiens) (UniProt P51617); test: Inhibition of IRAK1 at 10 uM
[6] = biological target: Calcium/calmodulin-dependent protein kinase type 1D (Homo sapiens) (UniProt Q8IU85); test: Inhibition of CAMK1delta at 10 uM
[7] = biological target: Protein kinase C gamma type (Homo sapiens) (UniProt P05129); test: Inhibition of PKCgamma at 10 uM
[8] = biological target: Serine/threonine-protein kinase Nek4 (Homo sapiens) (UniProt P51957); test: Inhibition of NEK4 at 10 uM
[9] = biological target: Protein kinase C eta type (Homo sapiens) (UniProt P24723); test: Inhibition of PKCeta at 10 uM
[10] = biological target: Calcium/calmodulin-dependent protein kinase type II subunit beta (Homo sapiens) (UniProt Q13554); test: Inhibition of CAMK2beta at 10 uM
[11] = biological target: Ephrin type-A receptor 2 (Homo sapiens) (UniProt P29317); test: Inhibition of EPHA2 at 10 uM
[12] = biological target: Tyrosine-protein kinase Fes/Fps (Homo sapiens) (UniProt P07332); test: Inhibition of FES at 10 uM
[13] = system: Tyrosine-protein kinase ABL1 (Homo sapiens), P00519 [T315I]; test: Inhibition of ABL1 T315I (mutant) at 10 uM
[14] = biological target: Ephrin type-A receptor 3 (Homo sapiens) (UniProt P29320); test: Inhibition of EPHA3 at 10 uM
[15] = biological target: Protein kinase C epsilon type (Homo sapiens) (UniProt Q02156); test: Inhibition of PKCepsilon at 10 uM
[16] = biological target: Mitogen-activated protein kinase 8 (Homo sapiens) (UniProt P45983); test: Inhibition of JNK1 at 10 uM
[17] = biological target: Tyrosine-protein kinase ABL1 (Homo sapiens) (UniProt P00519); test: Inhibition of ABL1 at 10 uM
[18] = biological target: Serine/threonine-protein kinase N1 (Homo sapiens) (UniProt Q16512); test: Inhibition of PRK1 at 10 uM
[19] = biological target: Tyrosine-protein kinase JAK3 (Homo sapiens) (UniProt P52333); test: Inhibition of JAK3 at 10 uM
[20] = system: Tyrosine-protein kinase ABL1 (Homo sapiens), P00519 [Y253F]; test: Inhibition of ABL1 Y253F (mutant) at 10 uM
[21] = biological target: Receptor tyrosine-protein kinase erbB-2 (Homo sapiens) (UniProt P04626); test: Inhibition of ERBB2 at 10 uM
[22] = Clearance in po dosed Sprague-Dawley rat; format: ADME, organism-based; conditions: in vivo
[23] = biological target: Serine/threonine-protein kinase TAO1 (Homo sapiens) (UniProt Q7L7X3); test: Inhibition of TAO1 at 10 uM
[24] = biological target: Serine/threonine-protein kinase DCLK2 (Homo sapiens) (UniProt Q8N568); test: Inhibition of DCK2 at 10 uM
[25] = biological target: Serine/threonine-protein kinase MRCK alpha (Homo sapiens) (UniProt Q5VT25); test: Inhibition of MRCKalpha at 10 uM
[26] = biological target: Serine/threonine-protein kinase MARK2 (Homo sapiens) (UniProt Q7KZI7); test: Inhibition of MARK2 at 10 uM
[27] = system: Rattus norvegicus; test: Antiinflammatory activity in Lewis rat assessed as inhibition of LPS-induced TNFalpha release at 5 mg/kg administered before LPS challenge and measured after 4 hrs by ELISA; format: functional
Summary of the method: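 Rat LPS challenge. The compound was given at –4 h relative to LPS, at the dose in mg/kg shown for each line. Read-out is percent inhibition of TNFα.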

[28] = biological target: Serine/threonine-protein kinase 4 (Homo sapiens) (UniProt Q13043); test: Inhibition of MST1 at 10 uM
[29] = biological target: Insulin receptor (Homo sapiens) (UniProt P06213); test: Inhibition of INSR at 10 uM
[30] = biological target: Mitogen-activated protein kinase 1 (Homo sapiens) (UniProt P28482); test: Inhibition of ERK2 at 10 uM
[31] = biological target: Mitogen-activated protein kinase 14 (Homo sapiens, UniProt Q16539); test: Inhibition of p38alpha
[32] = biological target: Hepatocyte growth factor receptor (Homo sapiens) (UniProt P08581); test: Inhibition of cMet at 10 uM
[33] = biological target: Serine/threonine-protein kinase PAK 6 (Homo sapiens) (UniProt Q9NQU5); test: Inhibition of PAK6 at 10 uM
[34] = biological target: Serine/threonine-protein kinase PLK1 (Homo sapiens) (UniProt P53350); test: Inhibition of PLK1 at 10 uM
[35] = biological target: Serine/threonine-protein kinase SIK2 (Homo sapiens) (UniProt Q9H0K1); test: Inhibition of SNF1LK2 at 10 uM
[36] = system: Platelet-derived growth factor receptor alpha (Homo sapiens), P16234 [D842V]; test: Inhibition of PDGFRalpha D842V (mutant) at 10 uM
[37] = biological target: Serine/threonine-protein kinase D2 (Homo sapiens) (UniProt Q9BZL6); test: Inhibition of PKD2 at 10 uM
[38] = biological target: Phosphorylase b kinase gamma catalytic chain, skeletal muscle/heart isoform (Homo sapiens) (UniProt Q16816); test: Inhibition of PHKgamma1 at 10 uM
[39] = biological target: Casein kinase I isoform gamma-2 (Homo sapiens) (UniProt P78368); test: Inhibition of CSNK1G2 at 10 uM
[40] = biological target: Vascular endothelial growth factor receptor 2 (Homo sapiens) (UniProt P35968); test: Inhibition of KDR at 10 uM
[41] = biological target: Tyrosine-protein kinase ABL2 (Homo sapiens) (UniProt P42684); test: Inhibition of ABL2 at 10 uM
[42] = biological target: Focal adhesion kinase 1 (Homo sapiens) (UniProt Q05397); test: Inhibition of FAK at 10 uM
[43] = biological target: Ephrin type-A receptor 4 (Homo sapiens) (UniProt P54764); test: Inhibition of EPHA4 at 10 uM
[44] = biological target: Megakaryocyte-associated tyrosine-protein kinase (Homo sapiens) (UniProt P42679); test: Inhibition of MATK at 10 uM
[45] = Inhibition of PKG2 at 10 uM
[46] = biological target: Tyrosine-protein kinase Lck (Homo sapiens) (UniProt P06239); test: Inhibition of LCK at 10 uM
[47] = biological target: Ribosomal protein S6 kinase alpha-3 (Homo sapiens) (UniProt P51812); test: Inhibition of RSK2 at 10 uM

Sequence of Casein kinase I isoform gamma-1 (Homo sapiens) (Q9HCP0 whole entry, looked up, canonical isoform): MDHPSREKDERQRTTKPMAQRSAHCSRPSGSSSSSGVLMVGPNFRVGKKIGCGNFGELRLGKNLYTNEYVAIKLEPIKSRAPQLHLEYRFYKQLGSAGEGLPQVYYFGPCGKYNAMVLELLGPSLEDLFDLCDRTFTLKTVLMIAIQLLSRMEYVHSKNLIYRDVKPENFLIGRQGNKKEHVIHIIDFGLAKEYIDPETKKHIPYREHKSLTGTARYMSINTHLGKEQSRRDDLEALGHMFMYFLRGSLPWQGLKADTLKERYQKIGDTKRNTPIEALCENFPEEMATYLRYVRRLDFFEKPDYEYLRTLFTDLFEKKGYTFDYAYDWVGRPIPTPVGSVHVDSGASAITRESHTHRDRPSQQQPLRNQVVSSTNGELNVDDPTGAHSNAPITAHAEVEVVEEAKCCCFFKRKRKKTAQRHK
Sequence of Vascular endothelial growth factor receptor 2 (Homo sapiens) (P35968 whole entry): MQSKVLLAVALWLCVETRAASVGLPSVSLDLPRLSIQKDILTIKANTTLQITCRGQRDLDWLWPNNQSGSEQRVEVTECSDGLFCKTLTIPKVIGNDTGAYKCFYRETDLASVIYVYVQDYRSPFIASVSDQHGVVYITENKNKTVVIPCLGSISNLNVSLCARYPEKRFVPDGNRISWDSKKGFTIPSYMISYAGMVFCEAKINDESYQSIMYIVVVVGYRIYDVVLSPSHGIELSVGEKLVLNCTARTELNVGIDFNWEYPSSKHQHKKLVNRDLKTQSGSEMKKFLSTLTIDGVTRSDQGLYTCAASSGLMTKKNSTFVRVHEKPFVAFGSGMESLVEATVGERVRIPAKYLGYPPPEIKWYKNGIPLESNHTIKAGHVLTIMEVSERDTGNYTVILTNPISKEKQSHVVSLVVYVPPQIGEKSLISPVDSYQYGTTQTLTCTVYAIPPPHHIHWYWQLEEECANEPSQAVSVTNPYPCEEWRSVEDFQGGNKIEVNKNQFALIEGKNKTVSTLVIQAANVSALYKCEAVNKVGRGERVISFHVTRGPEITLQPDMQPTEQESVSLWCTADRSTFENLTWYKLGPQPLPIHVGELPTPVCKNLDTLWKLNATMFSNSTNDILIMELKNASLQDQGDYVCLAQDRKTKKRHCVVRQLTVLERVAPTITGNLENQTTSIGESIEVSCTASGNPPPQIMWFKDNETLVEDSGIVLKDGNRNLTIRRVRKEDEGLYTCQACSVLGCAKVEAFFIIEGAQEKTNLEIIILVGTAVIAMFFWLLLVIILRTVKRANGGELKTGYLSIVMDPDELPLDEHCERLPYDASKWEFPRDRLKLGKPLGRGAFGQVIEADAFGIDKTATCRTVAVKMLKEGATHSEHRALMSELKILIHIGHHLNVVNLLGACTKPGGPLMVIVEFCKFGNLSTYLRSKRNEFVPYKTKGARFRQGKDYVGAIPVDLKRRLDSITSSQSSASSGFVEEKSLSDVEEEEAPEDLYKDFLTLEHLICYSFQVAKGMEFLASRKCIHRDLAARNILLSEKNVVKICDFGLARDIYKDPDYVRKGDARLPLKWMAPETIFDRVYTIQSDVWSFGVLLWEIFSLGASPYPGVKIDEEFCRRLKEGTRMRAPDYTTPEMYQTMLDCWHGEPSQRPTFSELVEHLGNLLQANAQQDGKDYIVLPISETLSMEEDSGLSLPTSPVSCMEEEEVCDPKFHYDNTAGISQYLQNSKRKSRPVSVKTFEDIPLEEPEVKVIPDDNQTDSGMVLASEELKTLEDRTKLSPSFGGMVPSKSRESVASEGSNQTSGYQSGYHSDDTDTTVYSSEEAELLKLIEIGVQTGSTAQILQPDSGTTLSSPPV
Sequence of Calcium/calmodulin-dependent protein kinase type 1D (Homo sapiens) (Q8IU85 whole entry, looked up): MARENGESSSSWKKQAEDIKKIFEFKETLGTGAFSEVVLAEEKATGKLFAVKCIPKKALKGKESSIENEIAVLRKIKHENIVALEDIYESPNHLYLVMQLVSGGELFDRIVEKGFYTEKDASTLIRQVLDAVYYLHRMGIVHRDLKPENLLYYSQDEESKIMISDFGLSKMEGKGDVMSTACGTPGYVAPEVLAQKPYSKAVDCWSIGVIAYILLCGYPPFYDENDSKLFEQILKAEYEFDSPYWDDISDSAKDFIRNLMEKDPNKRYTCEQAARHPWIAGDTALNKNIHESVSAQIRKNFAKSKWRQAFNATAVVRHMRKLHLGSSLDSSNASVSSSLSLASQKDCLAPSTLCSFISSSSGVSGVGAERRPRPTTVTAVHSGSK
Sequence of Focal adhesion kinase 1 (Homo sapiens) (Q05397 2-1052 limits assumed): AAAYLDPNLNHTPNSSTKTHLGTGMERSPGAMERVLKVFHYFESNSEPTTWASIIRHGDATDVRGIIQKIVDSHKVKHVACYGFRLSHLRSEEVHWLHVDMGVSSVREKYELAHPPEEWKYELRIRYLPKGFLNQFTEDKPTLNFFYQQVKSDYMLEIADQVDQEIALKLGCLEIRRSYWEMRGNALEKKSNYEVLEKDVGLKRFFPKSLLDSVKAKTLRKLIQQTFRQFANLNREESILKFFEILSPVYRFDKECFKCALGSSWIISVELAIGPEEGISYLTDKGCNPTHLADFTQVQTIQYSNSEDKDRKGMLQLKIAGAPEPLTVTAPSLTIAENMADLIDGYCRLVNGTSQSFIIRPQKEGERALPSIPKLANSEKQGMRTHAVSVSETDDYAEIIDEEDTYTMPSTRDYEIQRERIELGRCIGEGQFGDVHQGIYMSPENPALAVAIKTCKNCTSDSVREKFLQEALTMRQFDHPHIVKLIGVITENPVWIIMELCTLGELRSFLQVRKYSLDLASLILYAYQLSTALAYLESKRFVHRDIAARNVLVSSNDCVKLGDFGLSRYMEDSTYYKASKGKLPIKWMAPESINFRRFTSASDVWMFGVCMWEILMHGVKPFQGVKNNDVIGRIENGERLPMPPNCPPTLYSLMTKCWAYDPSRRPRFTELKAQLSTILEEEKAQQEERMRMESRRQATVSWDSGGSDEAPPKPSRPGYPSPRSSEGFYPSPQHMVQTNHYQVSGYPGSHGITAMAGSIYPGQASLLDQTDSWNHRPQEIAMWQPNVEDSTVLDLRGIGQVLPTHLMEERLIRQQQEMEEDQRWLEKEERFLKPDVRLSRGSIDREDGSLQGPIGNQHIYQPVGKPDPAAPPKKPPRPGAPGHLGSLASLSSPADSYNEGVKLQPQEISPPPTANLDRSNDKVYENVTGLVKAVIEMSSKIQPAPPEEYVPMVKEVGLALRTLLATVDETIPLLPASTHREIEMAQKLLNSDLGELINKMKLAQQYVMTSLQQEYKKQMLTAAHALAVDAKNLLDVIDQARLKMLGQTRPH
Sequence of Calcium/calmodulin-dependent protein kinase type II subunit beta (Homo sapiens) (Q13554 whole entry): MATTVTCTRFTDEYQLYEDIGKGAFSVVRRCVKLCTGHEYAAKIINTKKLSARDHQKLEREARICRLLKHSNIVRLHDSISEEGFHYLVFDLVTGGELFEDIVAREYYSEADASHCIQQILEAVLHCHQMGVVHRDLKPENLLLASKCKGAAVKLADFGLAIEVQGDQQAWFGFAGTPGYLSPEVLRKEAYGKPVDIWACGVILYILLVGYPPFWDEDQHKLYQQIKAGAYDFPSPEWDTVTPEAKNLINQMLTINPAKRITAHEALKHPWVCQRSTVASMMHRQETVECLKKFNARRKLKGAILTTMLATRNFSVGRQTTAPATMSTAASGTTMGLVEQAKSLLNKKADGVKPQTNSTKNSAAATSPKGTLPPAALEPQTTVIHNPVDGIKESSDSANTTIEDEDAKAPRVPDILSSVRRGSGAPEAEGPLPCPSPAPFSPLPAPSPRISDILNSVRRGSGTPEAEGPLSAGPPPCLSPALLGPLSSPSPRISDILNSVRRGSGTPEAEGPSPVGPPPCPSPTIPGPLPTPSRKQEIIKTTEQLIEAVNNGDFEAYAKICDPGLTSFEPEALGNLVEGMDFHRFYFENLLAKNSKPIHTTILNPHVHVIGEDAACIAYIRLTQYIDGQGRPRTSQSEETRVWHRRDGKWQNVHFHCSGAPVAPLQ
Sequence of Mast/stem cell growth factor receptor Kit (Homo sapiens) (P10721 whole entry): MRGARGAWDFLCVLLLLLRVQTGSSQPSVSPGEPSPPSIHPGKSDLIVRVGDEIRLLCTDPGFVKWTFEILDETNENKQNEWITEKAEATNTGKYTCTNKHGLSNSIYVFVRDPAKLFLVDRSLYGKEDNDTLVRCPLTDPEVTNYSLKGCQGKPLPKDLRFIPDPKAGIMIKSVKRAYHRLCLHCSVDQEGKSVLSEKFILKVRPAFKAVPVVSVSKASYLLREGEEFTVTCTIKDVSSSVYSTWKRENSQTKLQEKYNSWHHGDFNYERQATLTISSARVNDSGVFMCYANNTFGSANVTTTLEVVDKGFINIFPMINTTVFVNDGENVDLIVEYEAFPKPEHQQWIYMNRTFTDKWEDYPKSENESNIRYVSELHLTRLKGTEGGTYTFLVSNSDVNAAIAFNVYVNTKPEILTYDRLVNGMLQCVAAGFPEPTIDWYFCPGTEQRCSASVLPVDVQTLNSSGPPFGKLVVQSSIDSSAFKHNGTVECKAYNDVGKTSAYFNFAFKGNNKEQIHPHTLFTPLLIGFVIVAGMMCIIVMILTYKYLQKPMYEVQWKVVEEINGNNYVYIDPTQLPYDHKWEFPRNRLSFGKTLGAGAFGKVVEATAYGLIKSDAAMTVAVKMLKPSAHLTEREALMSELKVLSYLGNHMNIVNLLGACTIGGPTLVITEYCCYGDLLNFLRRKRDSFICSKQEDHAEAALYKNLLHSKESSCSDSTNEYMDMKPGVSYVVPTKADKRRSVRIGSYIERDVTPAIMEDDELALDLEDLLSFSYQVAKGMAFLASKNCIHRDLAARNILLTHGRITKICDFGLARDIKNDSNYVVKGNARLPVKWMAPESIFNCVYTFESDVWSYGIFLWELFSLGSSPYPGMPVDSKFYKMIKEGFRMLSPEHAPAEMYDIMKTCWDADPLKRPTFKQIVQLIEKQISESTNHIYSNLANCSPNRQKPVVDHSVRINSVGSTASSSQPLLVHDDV

SMILES: Cc1cc(OCc2ccc(F)cc2F)c(Br)c(=O)n1Cc1ccc(CN(C)C)cc1
- inhibition [1]: < 50%
- inhibition [2]: < 50%
- inhibition [3]: < 50%
- inhibition [4]: < 50%
- inhibition [5]: < 50%
- inhibition [6]: < 50%
- inhibition [7]: < 50%
- inhibition [8]: < 50%
- inhibition [9]: < 50%
- inhibition [10]: < 50%
- inhibition [11]: < 50%
- inhibition [12]: < 50%
- inhibition [13]: < 50%
- inhibition [14]: < 50%
- inhibition [15]: < 50%
- inhibition [16]: < 50%
- inhibition [17]: < 50%
- inhibition [18]: < 50%
- inhibition [19]: < 50%
- inhibition [20]: < 50%
- inhibition [21]: < 50%
- CL/F [22]: 70 mL/min/kg
- inhibition [23]: < 50%
- inhibition [24]: < 50%
- inhibition [25]: < 50%
- inhibition [26]: < 50%
- inhibition in vivo at 5 mg/kg [27]: 87%
- inhibition [28]: < 50%
- inhibition [29]: < 50%
- inhibition [30]: < 50%
- IC50 [31]: 59 nM
- inhibition [32]: < 50%
- inhibition [33]: < 50%
- inhibition [34]: < 50%
- inhibition [35]: < 50%
- inhibition [36]: < 50%
- inhibition [37]: < 50%
- inhibition [38]: < 50%
- inhibition [39]: < 50%
- inhibition [40]: < 50%
- inhibition [41]: < 50%
- inhibition [42]: < 50%
- inhibition [43]: < 50%
- inhibition [44]: < 50%
- inhibition [45]: < 50%
- inhibition [46]: < 50%
- inhibition [47]: < 50%

From ChEMBL document CHEMBL1154277, “Discovery of N-substituted pyridinones as potent and selective inhibitors of p38 kinase” (Bioorg Med Chem Lett, 2009)
